Published values collected from several papers.
Each line is one published result; the experiments were not run side by side.
Target: Wee1-like protein kinase 2 (WEE2, Homo sapiens, UniProt P0C1S8)

SMILES	assay	setting	remaining binding
Cn1cc(Cl)c2c(Oc3c(F)cc(Nc4cc(Cl)nc(N)n4)cc3F)ccnc21	cell-free assay, competition with immobilised ligand	0.1 µM	93%
c1cnn2ncc(-c3ccnc(N4CCC45COC5)n3)c2c1	binding	1 µM	76%
O=C(c1ccc(Nc2nccc(-c3cc4ccccc4s3)n2)cc1)N1CCC(N2CCCC2)CC1	binding, competition with immobilised ligand	1 µM	65%
FC(F)(F)c1ccc2c(c1)nc(-c1cccnc1)n2C1CC1	cell-free assay, competition with immobilised ligand	1 µM	100%
Cc1cnn2ncc(-c3ccnc(N(C)C)n3)c2c1	binding	1 µM	100%
O=C(NCCCN1CCOCC1)c1ccc(Nc2ncc(Cl)c(-c3ccc(Cl)s3)n2)cc1	binding, competition with immobilised ligand	1 µM	19%
O=C(NCC1CCOCC1)c1n[nH]cc1NC(=O)c1c(F)cccc1F	binding, competition with immobilised ligand	1 µM	100%
NS(=O)(=O)c1cc(NC(=O)Cc2ccccc2)ccc1Oc1cccc(Cl)c1	cell-free assay, competition with immobilised ligand	1 µM	78%
C=CC(=O)N1CCC(C(=O)NCC(=O)N2CCN(c3nc(-c4cnc(N)nc4C(F)F)nc(N4CCOCC4)n3)CC2)CC1	binding, competition with immobilised ligand	1 µM	100%
FC(F)(F)Oc1cccc(-c2cnc3ccc(-c4ccncc4)nn23)c1	binding, competition with immobilised ligand	5 µM	86%
N[C@H]1CCN(c2nccc(-c3cnn4ncccc34)n2)C1	binding	1 µM	100%
c1cncc(-c2cccc(Nc3nccc(NC4CCCCC4)n3)c2)c1	binding, competition with immobilised ligand	10 µM	100%
COc1cnc(Nc2cccc(S(N)(=O)=O)c2)nc1N1CCN(c2ccccc2)C(=O)C1	binding, competition with immobilised ligand	1 µM	100%
COc1cccc(CNC(=O)c2nc3scc(COCc4ccc(C(=O)O)cc4)c3c(=O)[nH]2)c1	cell-free assay, competition with immobilised ligand	1 µM	96.9%
O=C(c1ccc(Nc2ncc(Cl)c(-c3ccc(Cl)s3)n2)cc1)N1CCC(N2CCCC2)CC1	binding, competition with immobilised ligand	1 µM	8.4%
CN(c1nccc(-c2cnn3ncccc23)n1)C1CC1	binding	1 µM	100%
CNC(=O)c1ccc(Nc2ncc(C(F)(F)F)c(NCc3nccnc3N(C)S(C)(=O)=O)n2)cc1	cell-free assay, competition with immobilised ligand	0.1 µM	97%
CN(CCCC(F)(F)F)c1nccc(-c2cnn3ncccc23)n1	binding	1 µM	97%
C[C@@H](c1ccc(-n2cnc3c(N)ncnc32)cc1)N1CCc2nn(C)c(Cc3ccccc3)c2C1=O	binding, competition with immobilised ligand	0.1 µM	92%
Cc1cc(-n2nc(Cc3cc(F)cc(C(F)(F)F)c3)nc2C)ccc1C(N)=O	cell-free assay, competition with immobilised ligand	1 µM	100%
C[C@H]1CCN(c2nccc(-c3cnn4ncccc34)n2)C1	binding	1 µM	100%
